# Screening results deposited in PubChem BioAssay by several laboratories.
# Shown are actives, neighbours in structure and some others; about 2.9% of the full set was active somewhere.
# CRFBP-R2 agonist = CRF-BP/CRF-R2 complex agonism | HEK293 CRF-R2/CRF-BP, calcium dye fluorescence (FLIPR); percent of saturating CRF peptide response | activation, % at 13.2 µM | 0.46% of 350,000 active | AID 588473;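 active = activation of at least 50%, plus an integration ratio under a set limit after plate pattern correction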;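 also: plate controls were neutral control wells without compound for no effect and CRF at EC100 for full effect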
# Tn7 DDE FP = disrupts Tn7 cyclic peptide binding to fibrin D-Dimer-E complex | inhibition, % at 8.3 µM | P02675 | AID 720508 | 0.13% of 370,000 active | FP displacement of FITC-Tn7 peptide from fibrin DD(E); 0% = median of compound wells per plate;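 active = inhibition above the mean of compounds falling within the control limits plus 3 SD of them, cut at about 14% in these data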;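 also: 0% = plate median of compound wells and 100% = 10 µM Aha-Tn7 peptide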
#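 Assay system: Human clot-derived fibrin DD(E) complex | Buffer or medium: Tris/NaCl/CaCl2 buffer, pH 7.8 | Repeats: One replicate per compound | Benchmarks: Aha-Tn7 high control | Measure: % inhibition scaled between sample-field median and high-control FP | Schedule: 10 min plus 3 h, room temperature | Signal: Fluorescence polarization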
# CRFR2-BP antag = blocks CRF-induced signaling of the CRF-BP/CRF-R2 complex; 0.59% of 350,000 active; HEK293 CRF-R2/CRF-BP, CRF-induced calcium fluorescence; inhibition, % at 11.8 µM; AID 588475;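 active = inhibition of the ligand-induced calcium signal above about 50% at the single tested concentration, limit read from the data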
# NRP1-CendR mod = modulators of CendR peptide binding to human neuropilin-1; FAM-RPARPAR peptide binding to NRP-1, fluorescence polarization; inhibition, % at 25 µM; 0.85% of 360,000 active;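 active = inhibition or corrected inhibition above about 18%, plus a signal ratio from 0.5 to 1.5, limit read from the data, passing the limit was not always enough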
# Target sequence (O14786 whole entry, looked up): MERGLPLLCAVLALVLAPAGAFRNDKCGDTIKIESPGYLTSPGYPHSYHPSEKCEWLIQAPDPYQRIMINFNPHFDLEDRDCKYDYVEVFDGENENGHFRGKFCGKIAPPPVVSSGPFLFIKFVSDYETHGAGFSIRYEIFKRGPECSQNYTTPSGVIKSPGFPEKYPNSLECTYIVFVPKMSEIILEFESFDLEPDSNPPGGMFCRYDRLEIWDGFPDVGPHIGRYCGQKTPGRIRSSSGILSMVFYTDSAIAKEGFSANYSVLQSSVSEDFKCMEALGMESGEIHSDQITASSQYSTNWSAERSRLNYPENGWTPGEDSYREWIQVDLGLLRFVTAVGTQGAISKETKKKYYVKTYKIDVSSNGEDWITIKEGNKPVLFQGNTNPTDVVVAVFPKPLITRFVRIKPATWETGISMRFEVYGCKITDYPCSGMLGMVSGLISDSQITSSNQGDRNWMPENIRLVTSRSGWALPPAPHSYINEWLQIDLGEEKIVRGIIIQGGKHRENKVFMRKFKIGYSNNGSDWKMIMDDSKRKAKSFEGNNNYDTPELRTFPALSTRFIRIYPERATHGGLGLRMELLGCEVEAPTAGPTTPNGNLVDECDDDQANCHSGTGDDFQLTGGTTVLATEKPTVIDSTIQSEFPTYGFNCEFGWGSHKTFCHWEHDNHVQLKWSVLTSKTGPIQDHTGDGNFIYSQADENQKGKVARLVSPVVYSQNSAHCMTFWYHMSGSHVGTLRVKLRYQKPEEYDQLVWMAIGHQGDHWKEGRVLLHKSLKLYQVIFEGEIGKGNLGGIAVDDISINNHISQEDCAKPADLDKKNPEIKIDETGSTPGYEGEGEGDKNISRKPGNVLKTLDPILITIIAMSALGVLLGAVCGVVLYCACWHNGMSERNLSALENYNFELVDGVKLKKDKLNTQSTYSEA
# Tn6 DDE FP = DD(E)-Tn6 binding inhibition, primary FP screen; Fibrin DD(E) TRITC-Tn6 fluorescence polarization displacement; inhibition, % at 8.3 µM; P02675; 0.21% of 370,000 active; AID 720509;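 active = inhibition above a per-campaign cutoff: mean of compounds within control limits plus 3 SD, cut at about 15% in these data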;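 also: 0% = median of all compound wells on the plate and 100% = blocking peptide control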
# KLK7 zymogen act = activates the human kallikrein-7 zymogen. P49862. purified proKLK7, EDANS-DABCYL substrate fluorescence; 100% is mature enzyme control, 0% vehicle. activation, % at 7 µM. 0.9% of 370,000 active. AID 652039;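 active = activation above the mean of all tested compounds plus 3 SD, computed per campaign excluding outliers beyond control limits, cut at about 13% in these data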
# proKLK7 act conf = confirmation of human kallikrein-7 zymogen activators. shares compounds with KLK7 zymogen act. purified proKLK7, EDANS-DABCYL substrate fluorescence; scaled: vehicle 0, mature enzyme 100. activation, % at 7 µM. 68% of 3,200 active;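 active = activation, as change over the incubation, above the mean of all tested compounds plus 3 SD, cut at about 13% in these data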
# EDANS-DABCYL int = counter-screen for kallikrein-7 activators: EDANS-DABCYL optical interference | shares compounds with KLK7 zymogen act | EDANS-DABCYL substrate fluorescence interference, no enzyme, 4 h; solvent 0%, active enzyme control 100% | activation, % at 7 µM | 80% of 3,200 active;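 active = activation above the all-compound mean plus 3 SD, ignoring values outside control-based bounds, cut at about 4.8% in these data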;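 also: value is the 4 h activation minus the activation read at time zero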
# EDANS interf = optically interferes with EDANS-DABCYL fluorescence, kallikrein-7 activator counter-screen. EDANS-DABCYL peptide fluorescence interference, no enzyme. 20% of 250 active. EC50, µM. shares compounds with KLK7 zymogen act;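 active = compounds that raise the fluorescence signal in this interference counterscreen, with EC50 at or below 10 µM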;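 also: intact quenched peptide substrate alone read at 355 nm excitation and 520 nm emission; signal is fluorescence gain from T0 to T4 after four hours at room temperature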
# Tn7 DDE conf = DD(E)-Tn7 binding inhibition, FP confirmation | AID 720628 | shares compounds with Tn7 DDE FP | 5% of 460 active | FP displacement of TRITC-Tn7 peptide from DD(E); 0% set at plate's compound-well median | inhibition, % at 8.3 µM;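 active = inhibition above the campaign cutoff, the mean of compounds within control limits plus 3 SD, cut at about 14% in these data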;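 also: 100% = median FP of high control wells holding Aha-Tn7 inhibitor peptide; displacers lower polarization since freed probe rises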
# Tn7 DDE ctr = counter-screen hit for Tn7 peptide-fibrin DD(E) binding disruption; AID 720633; 3% of 460 active; shares compounds with Tn7 DDE FP; inhibition, % at 8.3 µM; TRITC-Tn7 probe displacement, fluorescence polarization;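 active = inhibition above the cutoff, the mean of compounds lying between the control bounds plus 3 SD of those compounds, cut at about 17% in these data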;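 also: 0% = median of compound sample wells and 100% = excess unlabeled Aha-Tn7 peptide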
# DDE Tn6 FP ctr = DD(E)-Tn6 binding inhibition, counter-screen; shares compounds with Tn6 DDE FP; Fibrin DD(E), TRITC-Tn6 fluorescence polarization displacement; 0% = median of compound wells, not DMSO; inhibition, % at 8.3 µM; 2% of 680 active; AID 720621;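 active = inhibition above the mean of test compounds lying between the control limits plus 3 SD of those, cut at about 14% in these data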;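 also: 0% = median of compound wells and 100% = wells with Aha-Tn7 blocking peptide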
# DDE Tn6 confirm = DD(E)-Tn6 binding inhibition, FP confirmation; shares compounds with Tn6 DDE FP; FP displacement of TRITC-Tn6 peptide from DD(E); 0% = per-plate median of test wells; inhibition, % at 8.3 µM; 10% of 680 active;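 active = inhibition above the mean of compounds lying within the control limits plus 3 SD, cut at about 16% in these data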;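 also: 100% = high control wells holding a competing inhibitor peptide at 10 µM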
# * hit, by the source's call; . = no result given; + = active, no number.
SMILES,CRFBP-R2 agonist,Tn7 DDE FP,CRFR2-BP antag,NRP1-CendR mod,Tn6 DDE FP,KLK7 zymogen act,proKLK7 act conf,EDANS-DABCYL int,DDE Tn6 FP ctr,DDE Tn6 confirm,others
COc1ccc2noc3c2c1C(=O)c1ccccc1-3,168.6*,-5.6,-115.1,133.0,52.3*,24.9*,-39.3,-31.1,53.3*,14.5,
COc1ccc2ccccc2c1C=NNC(=O)c1cc(-c2ccc(C)c(C)c2)n[nH]1,.,-0.6,.,.,25.5*,48.6*,21.7*,15.1*,12.3,16.0*,EDANS interf=>69.5
Cc1cccc(-c2cc(N3CCCN(C)CC3)n3nccc3n2)c1,.,2.9,.,0.6,16.2*,28.5*,-3.4,-3.0,-0.4,8.3,
COc1ccc2[nH]c3c(c2c1)CCN[C@]31C(=O)N(C)c2ccc(Br)cc21,.,-3.6,.,.,5.7,0.4,.,.,.,.,
CN(C)c1ccc2nc3ccc(=O)cc-3sc2c1,8.0,3.0,0.7,-9.2,146.1*,54.3*,142.5*,132.7*,-7.0,69.9*,
O=C(OC1CCOC1=O)c1cc(-c2ccc(Br)cc2)nc2ccccc12 (stereo not drawn),0.9,-3.6,-39.1,-2.5,0.1,0.5,.,.,.,.,
COc1ccc(NC(=O)CSc2nnc(-c3cccs3)o2)cc1Cl,.,-1.9,.,.,2.4,-3.6,.,.,.,.,
CN1CC=C2C(C#N)=C(N)C(C#N)(C#N)[C@H](c3cccc(Cl)c3)C2C1 (stereo partly drawn),18.1,-1.9,4.7,8.5,17.8*,12.8*,34.2*,35.3*,4.0,-3.6,
CN(C)/C=C1\C=C2C(=O)c3ccccc3N2C1=O,216.7*,30.4*,-219.8,130.4,-0.5,14.4*,71.8*,66.5*,.,.,Tn7 DDE conf=53.3*;Tn7 DDE ctr=23.9*
CCCC1CCC2(CC1)CCC2OC(=S)Nc1cccc(Cl)c1 (stereo not drawn),.,-1.5,.,.,-5.6,.,.,.,.,.,
O=C(NCC1COCCO1)C1CCN(S(=O)(=O)c2cccc3ccccc23)CC1 (stereo not drawn),.,0.3,.,.,3.8,-0.3,.,.,.,.,
C=C(C)Cn1c2ccc(NC(=O)CCOCC)cc2c(=O)n1C,.,1.2,.,-1.9,-2.2,24.2*,19.1*,21.6*,.,.,
CCCC(=O)OC12CCCN(C1)/C(=C/c1ccc(Cl)cc1)C2 (stereo not drawn),.,-3.0,.,.,1.5,-0.5,.,.,.,.,
O=C(N/N=C/c1ccccn1)c1cc(C2CC2)[nH]n1,-3.1,7.2,-14.4,-8.9,2.4,-0.3,.,.,.,.,
COC(=O)c1ccccc1-c1c2ccc(=N)cc-2oc2cc(N)ccc12,175.8*,5.1,-91.7,144.8,+,101.0*,65.0*,85.6*,53.3*,93.2*,
N#CC1(c2ccccc2)CCCN1C(=O)c1ccc(Br)cc1 (stereo not drawn),-1.7,2.7,-33.2,-8.1,-7.7,0.7,.,.,.,.,
